Laboratory results reported in ChEMBL document CHEMBL1158344, “Synthesis and antinociceptive activities of some pyrazoline derivatives” (Eur J Med Chem, 2009).

What was measured:
Mus musculus [1] = species: Mus musculus; test: Neurological deficit effect in Swiss albino mouse assessed as effect on motor coordination by measuring fall latency by Rota rod test; conditions: in vivo
Summary of the method: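 Mice were trained for three consecutive days on a Rota-Rod at 16 rev/min, and only those staying on longer than 180 s were used. Each mouse was tested on the rod 5 min after the hot plate test, and the latency to fall was recorded.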

Mus musculus [2] = test: Toxicity in Swiss albino mouse assessed as mortality at 100 mg/kg; type: organism-based; parameters: dose 100 mg/kg; conditions: in vivo
Mus musculus [3] = test: Analgesic activity in 5 mg/kg naloxone pretreated Swiss albino mouse assessed as analgesia at 100 mg/kg by hot plate method; type: functional
Summary of the method: (§1)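 Mice, n = 7 per group, were placed one at a time on a hot plate held at 55 ± 1.0 °C. Latency to forepaw licking or to jumping out of the glass beaker was recorded, with a cut-off of 30 s. Latency was read 30 min after compound at 100 mg/kg or sunflower oil vehicle. In naloxone groups, naloxone 5 mg/kg ip was given 15 min before compound. Results are reported as % analgesia, mean ± SEM.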

Mus musculus [4] = test: Antinociceptive activity in 5 mg/kg naloxone pretreated Swiss albino mouse assessed as protection against acetic acid-induced writhing at 100 mg/kg, ip administered 30 mins before acetic acid challenge; type: functional
Summary of the method: (§2)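 Mice, n = 7 per group, received sunflower oil vehicle or compound at 100 mg/kg ip. 30 min later they were given 0.6% acetic acid ip at 10 mL/kg. Abdominal contractions and stretches were counted over 10 min, starting 5 min after the acetic acid. In naloxone groups, naloxone was given 15 min before compound. % protection = [(control mean − treated mean)/control mean] × 100.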

Mus musculus [5] = test: Analgesic activity in Swiss albino mouse assessed as analgesia at 100 mg/kg by hot plate method; type: functional; summary of the method: as §1
Mus musculus [6] = test: Antinociceptive activity in Swiss albino mouse assessed as protection against acetic acid-induced writhing at 100 mg/kg, ip administered 30 mins before acetic acid challenge; type: functional; conditions: route intraperitoneal; summary of the method: as §2
Mus musculus [7] = test: Analgesic activity in Swiss albino mouse assessed as analgesia at 10 mg/kg by hot plate method; type: functional
Summary of the method: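 Mice (n = 7) were dosed with the test compound in sunflower oil vehicle. Thirty minutes later each mouse was placed on a hot plate at 55 ± 1.0 °C. Latency to forepaw licking or jumping out of the glass beaker was recorded, with a 30 s cut-off. Values are mean ± SEM % analgesia.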

Mus musculus [8] = test: Antinociceptive activity in Swiss albino mouse assessed as protection against acetic acid-induced writhing at 10 mg/kg, ip administered 30 mins before acetic acid challenge; type: functional; conditions: route intraperitoneal
Summary of the method: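 Mice (n = 7) were given the compound i.p. in sunflower oil vehicle, then 0.6% acetic acid i.p. (10 mL/kg) 30 min later. Abdominal contractions and stretches were counted for 10 min, starting 5 min after the acid. % protection = [(control mean − treated mean)/control mean] × 100. Values are mean ± SEM.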

SMILES | Activity (Mus musculus [1]) | Activity (Mus musculus [2]) | Activity (Mus musculus [3]) | Activity (Mus musculus [4]) | Activity (Mus musculus [5]) | Activity (Mus musculus [6]) | Activity (Mus musculus [7]) | Activity (Mus musculus [8])
COc1ccc(C2CC(c3ccccc3)=NN2C(=O)CSc2nc3ccccc3[nH]2)cc1 (stereo not drawn) | Non-toxic | Non-toxic | -1.34% | 22.32% | 60.6% | 97.21% |  | 
Cc1ccc(C2=NN(C(=O)CSc3nc4ccccc4[nH]3)C(c3ccccc3)C2)cc1C (stereo not drawn) | Non-toxic | Non-toxic | -0.58% | 19.07% | 82.5% | 97.67% |  | 
O=C(CSc1nc2ccccc2[nH]1)N1N=C(c2ccccc2)CC1c1ccccc1 (stereo not drawn) | Non-toxic | Non-toxic | -1.5% | 12.56% | 61.9% | 85.13% |  | 
Cc1ccc(C2=NN(C(=O)CSc3nc4cc(Cl)ccc4o3)C(c3ccccc3)C2)cc1C (stereo not drawn) | Non-toxic | Non-toxic | -0.97% | 21.39% | 72.6% | 98.14% |  | 
O=C(CSc1nc2cc(Cl)ccc2o1)N1N=C(c2ccccc2)CC1c1ccccc1 (stereo not drawn) | Non-toxic | Non-toxic | -1.32% | 7.44% | 59.7% | 57.72% |  | 
COc1ccc(C2CC(c3ccccc3)=NN2C(=O)CSc2nc3cc(Cl)ccc3o2)cc1 (stereo not drawn) | Non-toxic | Non-toxic | -2.95% | 5.58% | 47.7% | 43.32% |  | 
CN1CC[C@]23c4c5ccc(O)c4O[C@H]2[C@@H](O)C=C[C@H]3[C@H]1C5 [MORPHINE] |  |  |  |  |  |  | 92.9% | 87.45%
